Hits are enriched below; roughly 2.9% of the tested compounds scored in any of these assays.
MEKK2mut PB1 HTS – signal of MEK5 binding to mutant human MEKK2 PB1 domain; 0.35% of 290,000 active; bead flow cytometry, Alexa488-MEK5 binding to MEKK2 mutant; percent response, % at 10 µM; AID 1530; in the data active means percent response above about 24%, passing the limit was not always enough
MEKK2 WT-MEK5 – raises or lowers MEK5 binding to wildtype human MEKK2 PB1 domain; Q9Y2U5; bead flow cytometry, Alexa488-MEK5 binding to MEKK2 WT; actives lie on both sides; binding response (% of control), % at 10 µM; 1.1% of 290,000 active; in the data active means binding response below about 67% or above about 130%
B2AR ag – human beta-2 adrenergic receptor agonism by FAP; Am2.2-beta2AR cells, FAP receptor internalization, flow cytometry; AID 504454; 0.43% of 340,000 active; response, % (test concentration not listed);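 active means response above a set limit, near 3 SD of response in nonfluorescent compounds, cut at about 42% in these data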
Target sequence (P07550 whole entry, looked up): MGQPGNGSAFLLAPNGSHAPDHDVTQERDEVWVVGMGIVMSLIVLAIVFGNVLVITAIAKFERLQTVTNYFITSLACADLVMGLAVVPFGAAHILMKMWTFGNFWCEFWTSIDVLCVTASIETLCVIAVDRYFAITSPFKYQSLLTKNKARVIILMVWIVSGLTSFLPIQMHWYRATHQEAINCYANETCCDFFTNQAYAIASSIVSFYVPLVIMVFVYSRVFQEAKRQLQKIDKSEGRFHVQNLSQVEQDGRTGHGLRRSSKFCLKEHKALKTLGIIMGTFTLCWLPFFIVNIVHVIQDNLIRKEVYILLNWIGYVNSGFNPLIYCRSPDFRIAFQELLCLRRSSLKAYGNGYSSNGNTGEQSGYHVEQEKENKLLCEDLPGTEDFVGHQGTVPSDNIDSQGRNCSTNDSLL
Dynein cargo inh – dynein cargo transport inhibition; 3617.4 mouse cells, GR-EGFP nuclear translocation imaging; test concentration mostly 20 µM; stimulated with dexamethasone, 1 µM; stronger effect = lower value; z-score, hits read low; 0.47% of 220,000 active;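 active means plate z-score of nuclear minus cytoplasmic receptor signal below a set negative limit, without overly bright fluorescence or cell loss, cut at about -3.5 in these data, passing the limit was not always enough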;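 further: z-score of nuclear minus cytoplasmic ring GR-EGFP intensity difference per well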
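medium = tetracycline-free induction medium containing charcoal-stripped FBS | also added = 1.0 µM final dexamethasone stimulus | schedule = 48 h induction, 1 h compound, 30 min dex at 37 °C | technique = fixed, Hoechst-stained cells imaged at 10x for EGFP | measure = GR-EGFP nuclear translocation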
MEKK3 PB1 HTS – raises or lowers MEK5 binding to the human MEKK3 PB1 domain; bead-based flow cytometry, Alexa488-MEK5 binding to MEKK3; actives lie on both sides; 0 = blocked by unlabeled MEK5, 100 = vehicle; binding response (% of control), % at 10 µM; AID 1529; 1.4% of 290,000 active;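 active means binding response more than 3 SD above or below the average of its plate-row segment, actives on both sides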;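 further: Alexa488 bead fluorescence after subtracting the streptavidin-only scavenger bead signal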
ATG4B inh – ATG4B (human) cysteine protease inhibition | Q9Y4P1 | ATG4B cleavage of LC3-PLA2, NBD-HPC fluorescence, 1 h | inhibition, % at 8.33 µM | 0.51% of 340,000 active | AID 504462; in the data active means inhibition above about 40%
Dynein confirm – dynein cargo transport inhibition, confirmation; shares compounds with Dynein cargo inh; 3617.4 GR-EGFP nuclear translocation imaging, dexamethasone-induced; calls only at 20 µM; 69% of 1,000 active;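 active means inhibition of receptor movement into the nucleus at or above a set limit in both runs, with normal cell brightness and cell count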;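 further: dexamethasone at 1 µM final in well for 30 min; nuclear minus cytoplasmic GR-EGFP mean intensity difference in channel 2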
MEKK2wt confirm – raises or lowers MEK5 binding to wildtype human MEKK2, retest | shares compounds with MEKK3 PB1 HTS | bead flow cytometry, Alexa488-MEK5 binding to MEKK2 WT; actives lie on both sides | binding response (% of control), % at 10 µM | 2.4% of 5,900 active | AID 1892; in the data active means binding response below about 16% or above about 210%; inactive means in between
MEKK2mut confirm – signal of MEK5 binding to mutant human MEKK2, retest | shares compounds with MEKK3 PB1 HTS | bead flow cytometry, Alexa488-MEK5 binding to MEKK2 mutant | percent response, % at 10 µM | 2% of 5,900 active | AID 1893; in the data active means percent response mostly above about 71%, no sharp cut-off; inactive means mostly below about 38%;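 further: higher means compound restores mutant binding toward wildtype level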
MEKK3 confirm – MEKK3-MEK5 PB1 inhibition, single concentration confirmation. 1.8% of 5,900 active. AID 1894. shares compounds with MEKK3 PB1 HTS. binding response (% of control), % at 10 µM. bead flow cytometry, Alexa488-MEK5 binding to MEKK3; stronger effect = lower value;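 active means binding response below 72% of control, or above a set upper limit, though filed actives all read lower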;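 further: 100% = DMSO only wells and 0% = binding blocked by excess unlabeled MEK5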
* = called active by the depositor; [ ] = another dose, or the depositor's remark.

Screening CC(NC(=O)CN1CCN(CC(=O)Nc2ccccc2Cl)CC1)c1ccc(Br)cc1 (stereo unspecified) returned B2AR ag 6 and ATG4B inh -12.
For O=C(Nc1ccc(N2CCOCC2)c(Cl)c1)c1cccnc1 the results were MEKK2mut PB1 HTS 2, MEKK2 WT-MEK5 98, B2AR ag 4, Dynein cargo inh 0.014, MEKK3 PB1 HTS 101 and ATG4B inh -2.
CCSc1nnc(-c2sc3nnc(-c4ccccc4)c(-c4ccccc4)c3c2N)o1 was read as MEKK2mut PB1 HTS -14, MEKK2 WT-MEK5 70*[inhibitor], B2AR ag 13, Dynein cargo inh -7.4, MEKK3 PB1 HTS 96, ATG4B inh -3, Dynein confirm inactive, MEKK2wt confirm 76, MEKK2mut confirm -18 and MEKK3 confirm 96.
O=C(Nc1ccccc1)C1=C(c2ccccc2)S(=O)(=O)CCS1(=O)=O was read as MEKK2mut PB1 HTS -19, MEKK2 WT-MEK5 8.0*[inhibitor], B2AR ag 28, Dynein cargo inh -4.5*, MEKK3 PB1 HTS 6.0*[inhibitor], ATG4B inh 7, Dynein confirm inactive, MEKK2wt confirm 103, MEKK2mut confirm -4 and MEKK3 confirm 101.
Screening O=C1C(Cl)=C(N2CCCCC2)C(=O)C(Cl)=C1c1cnc(N2CCCCC2)s1 returned MEKK2mut PB1 HTS -20, MEKK2 WT-MEK5 60*[inhibitor], B2AR ag 35, Dynein cargo inh -4.9*, MEKK3 PB1 HTS 62*[inhibitor], ATG4B inh 23, Dynein confirm active, MEKK2wt confirm 72, MEKK2mut confirm -7 and MEKK3 confirm 85.
Screening O=C(COC(=O)COc1ccccc1)Nc1cccnc1Cl returned B2AR ag 10 and ATG4B inh -7.
`Cn1ccnc1Sc1cc(NCCCO)c([N+](=O)[O-])c2nonc12` gave MEKK2mut PB1 HTS 0, MEKK2 WT-MEK5 113, B2AR ag 46*, Dynein cargo inh -4.9*, MEKK3 PB1 HTS 132*, ATG4B inh -3, Dynein confirm active, MEKK2wt confirm 101, MEKK2mut confirm -2 and MEKK3 confirm 99.
COc1ccccc1NS(=O)(=O)c1cc([N+](=O)[O-])ccc1N/N=C/c1c(C)[nH]c2ccccc12 was read as MEKK2mut PB1 HTS 67*, B2AR ag -544, Dynein cargo inh -4.9, MEKK3 PB1 HTS 75, ATG4B inh 15, Dynein confirm inactive, MEKK2wt confirm 97, MEKK2mut confirm -1 and MEKK3 confirm 91.
COc1ccc(-c2csc3nc(-c4cccnc4)nc(Cl)c23)cc1OC was read as MEKK2mut PB1 HTS 1, MEKK2 WT-MEK5 105, B2AR ag 0, Dynein cargo inh -4.4*, MEKK3 PB1 HTS 145*, ATG4B inh -4, Dynein confirm active, MEKK2wt confirm 105, MEKK2mut confirm 10 and MEKK3 confirm 109.
`CN(C)c1ccc(/C=C/C(=O)c2cccc(Br)c2)cc1` gave MEKK2mut PB1 HTS -1, MEKK2 WT-MEK5 63*[inhibitor], B2AR ag -455, Dynein cargo inh -13, MEKK3 PB1 HTS 93, ATG4B inh 5, Dynein confirm active, MEKK2wt confirm 67, MEKK2mut confirm -21 and MEKK3 confirm 92.
`CCN(CC(=O)Nc1c(F)cccc1F)C(=O)c1cccc(-n2cnnn2)c1` gave B2AR ag -3 and ATG4B inh 6.
CCOC(=O)c1c(C)n(-c2ccc(C)cc2)c2ccc(OCC(O)CNCC3CCCO3)cc12 (stereo unspecified) was read as MEKK2mut PB1 HTS -7, MEKK2 WT-MEK5 124, B2AR ag 21, Dynein cargo inh -2.5, MEKK3 PB1 HTS 53 and ATG4B inh 6.
`CCOc1ccc(NS(=O)(=O)c2ccc3c(c2)CCN3C(C)=O)cc1` gave MEKK2mut PB1 HTS -1, MEKK2 WT-MEK5 97, B2AR ag -29, MEKK3 PB1 HTS 93 and ATG4B inh -3.
`COc1cccc(CCC(=O)Nc2cccc(S(=O)(=O)N3CCCC3)c2)c1OC` gave B2AR ag 2 and ATG4B inh 0.
O=C(Nc1nc2ccccc2[nH]1)c1cccc(F)c1 was read as MEKK2mut PB1 HTS 5, MEKK2 WT-MEK5 107, B2AR ag -7, MEKK3 PB1 HTS 103 and ATG4B inh 2.
Screening CCOC(=O)CC1C(=O)NCCN1c1nc2ccc(C)cn2c(=O)c1/C=C1\SC(=S)N(CC(C)C)C1=O (stereo unspecified) returned MEKK2mut PB1 HTS -7, MEKK2 WT-MEK5 55*[inhibitor], B2AR ag inactive, Dynein cargo inh -4.2, MEKK3 PB1 HTS 94, ATG4B inh -10, Dynein confirm inactive, MEKK2wt confirm 93, MEKK2mut confirm -11 and MEKK3 confirm 101.
Cc1ccccc1C(=O)Nc1cccc(C(=O)N/N=C/c2ccccn2)c1 was read as MEKK2mut PB1 HTS 1, MEKK2 WT-MEK5 99, B2AR ag -3, MEKK3 PB1 HTS 96 and ATG4B inh -5.
`COc1ccc(N2C(=O)CC(Sc3ncn[nH]3)C2=O)c(OC)c1` (stereo unspecified) gave MEKK2mut PB1 HTS 11, MEKK2 WT-MEK5 116, B2AR ag 15, Dynein cargo inh -4*, MEKK3 PB1 HTS 122*, ATG4B inh 6, Dynein confirm active, MEKK2wt confirm 102, MEKK2mut confirm -2 and MEKK3 confirm 101.
For COc1cccc(-c2noc(-c3cccs3)n2)c1 the results were MEKK2mut PB1 HTS -2, MEKK2 WT-MEK5 100, B2AR ag 2, Dynein cargo inh -1, MEKK3 PB1 HTS 99 and ATG4B inh -2.
